Test results: ChEMBL document CHEMBL1123155, “Synthesis and inhibition of human acrosin and trypsin and acute toxicity of aryl 4-guanidinobenzoates” (J Med Chem, 1986)
pIC50: −log10 of the molar value.

Legend:
Acrosin = Acrosin (Homo sapiens, UniProt P10323); experiment: Inhibition of human acrosin and control activity being 11.3 umol/min/mg; settings: read-out: I50
Serine protease 1 = Serine protease 1 (Homo sapiens, UniProt P07477); experiment: Inhibition of human trypsin and the control activity being 7.3 umol/min/mg; settings: read-out: I50
Chain of Serine protease 1 (P07477 whole entry): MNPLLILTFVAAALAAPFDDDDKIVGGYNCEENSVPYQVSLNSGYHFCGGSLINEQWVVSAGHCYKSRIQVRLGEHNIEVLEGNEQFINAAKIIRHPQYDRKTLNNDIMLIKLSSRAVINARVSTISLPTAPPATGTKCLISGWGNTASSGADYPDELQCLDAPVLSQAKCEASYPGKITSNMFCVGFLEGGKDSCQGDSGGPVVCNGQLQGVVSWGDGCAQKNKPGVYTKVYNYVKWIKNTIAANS

[1] = Lethal dose that produces death in 50% of mice within 24 hr after acute treatment; type: toxicity, organism-based; settings: mouse, in vivo
How it was run: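 Mature male Swiss Webster albino mice, minimum body weight 25 g; compounds suspended in 5% gum acacia and given as a single intraperitoneal injection at 0.1 mL/10 g body weight. Deaths scored within 24 h. LD50 taken from dose-response curves by the Litchfield and Wilcoxon method, with 95% confidence limits.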

Chain of Acrosin (P10323 20-42 limits assumed): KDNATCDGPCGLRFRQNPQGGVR
Chain of Acrosin (P10323 43-343 limits assumed): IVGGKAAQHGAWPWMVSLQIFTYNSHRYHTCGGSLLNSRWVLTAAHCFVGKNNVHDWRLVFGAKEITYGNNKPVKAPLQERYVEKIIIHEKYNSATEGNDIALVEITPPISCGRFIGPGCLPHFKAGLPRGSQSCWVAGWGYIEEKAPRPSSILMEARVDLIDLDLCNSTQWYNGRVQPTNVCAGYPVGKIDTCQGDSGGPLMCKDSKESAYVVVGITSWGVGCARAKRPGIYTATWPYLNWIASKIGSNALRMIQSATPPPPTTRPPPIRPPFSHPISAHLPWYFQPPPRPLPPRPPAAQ

SMILES	pIC50 (Acrosin)	pIC50 (Serine protease 1)	LD50 at 24 h [1]
N#Cc1ccc(OC(=O)c2ccc(NC(=N)N)cc2)cc1	8.92	8.80	–
COc1ccccc1OC(=O)c1ccc(NC(=N)N)cc1	7.56	7.06	–
N=C(N)Nc1ccc(C(=O)Oc2ccccc2)cc1	8.25	7.63	–
COC(=O)c1ccc(OC(=O)c2ccc(NC(=N)N)cc2)cc1.Cl	9.17	8.82	235 mg/kg
N=C(N)Nc1ccc(C(=O)Oc2cccc(C(F)(F)F)c2)cc1	7.41	7.04	–
Cl.N=C(N)Nc1ccc(C(=O)Oc2cccc3cccnc23)cc1	7.70	7.56	240 mg/kg
Cc1ccc(C(C)C)c(OC(=O)c2ccc(NC(=N)N)cc2)c1.Cc1ccc(S(=O)(=O)O)cc1	6.52	6.30	> 2000 mg/kg
CCOC(=O)c1ccc(OC(=O)c2ccc(NC(=N)N)cc2)cc1.Cl	8.03	8.80	300 mg/kg
Cc1ccc(OC(=O)c2ccc(NC(=N)N)cc2)cc1	8.48	7.71	–
N=C(N)Nc1ccc(C(=O)Oc2ccc(Cl)cc2)cc1	8.52	8.09	–
C=CCc1ccc(OC(=O)c2ccc(NC(=N)N)cc2)c(OC)c1	7.86	8.08	870 mg/kg
CC(C)c1ccc(OC(=O)c2ccc(NC(=N)N)cc2)cc1	8.18	7.76	–
Cl.N=C(N)Nc1ccc(C(=O)Oc2ccccc2C(N)=O)cc1	6.52	6.52	> 1000 mg/kg
CCCCOc1ccc(OC(=O)c2ccc(NC(=N)N)cc2)cc1	7.94	7.65	–
N#Cc1cccc(OC(=O)c2ccc(NC(=N)N)cc2)c1	8.14	8.42	–
COc1cccc(OC(=O)c2ccc(NC(=N)N)cc2)c1	7.75	7.78	–
COC(=O)c1ccccc1OC(=O)c1ccc(NC(=N)N)cc1	7.89	7.19	750 mg/kg
CC(C)(C)c1ccc(OC(=O)c2ccc(NC(=N)N)cc2)cc1	7.55	7.77	–
COC(=O)c1cccc(OC(=O)c2ccc(NC(=N)N)cc2)c1	8.27	7.57	–
N=C(N)Nc1ccc(C(=O)Oc2ccc(C(F)(F)F)cc2)cc1	7.48	7.79	–
CCCCCCc1ccc(OC(=O)c2ccc(NC(=N)N)cc2)cc1O	7.00	7.73	620 mg/kg
CC(=O)Nc1ccc(OC(=O)c2ccc(NC(=N)N)cc2)cc1.Cl	8.10	7.63	850 mg/kg
N=C(N)Nc1ccc(C(=O)Oc2ccc(Br)cc2)cc1	8.46	8.41	–
COc1ccc(OC(=O)c2ccc(NC(=N)N)cc2)cc1	7.79	7.72	–
